Source: article PMC6828636 (European Journal of Drug Metabolism and Pharmacokinetics, 2019)
Read-outs that look alike come from different tables or passages of the source.

Assays:
BSEP = BSEP (Homo sapiens, UniProt O95342); assay: BSEP inhibition in sandwich-cultured human hepatocytes; type: in vitro ADME
Summary of the method: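 Sandwich-cultured human hepatocytes were used. Probe substrate was taurocholic acid, with cyclosporin as reference inhibitor. Probe transport was measured without and with test compound to derive IC50. Protein was added to the medium for one tested compound, permitting a higher test concentration.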

CYP2C19 = CYP2C19 (Homo sapiens, UniProt P33261); assay: CYP2C19 inhibition in human liver microsomes; type: in vitro ADME
Summary of the method: (§1)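 Pooled human liver microsomes were incubated with standard CYP-selective substrates, with and without test compound at 0.03–100 μM. Standard selective inhibitors for each isoform ran in parallel as positive controls. Read-out was IC50. For CYP3A4 only, time-dependent inhibition was also tested after 30 min preincubation, using midazolam and testosterone as substrates.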

OAT1 = OAT1 (Homo sapiens, UniProt Q4U2R8); assay: OAT1 uptake inhibition in transfected HEK cells; type: in vitro ADME
Summary of the method: (§2)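 HEK cells overexpressing NTCP, OAT1, OAT3, OATP2B1, OCT1 or OCT2 were incubated with probe substrate. Pairs were estrone 3-sulfate/cyclosporin A (NTCP), PAH/probenecid (OAT1), furosemide/probenecid (OAT3), estrone 3-sulfate/glibenclamide (OATP2B1), 3H-MPP+/decynium 22 (OCT1) and 3H-MPP+/imipramine (OCT2). IC50 was determined with and without test compound, at ≤50 µM for the parent and ≤10 µM for the metabolite.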

MRP2 = MRP2 (Homo sapiens, UniProt Q92887); assay: MRP2 inhibition in transfected HEK cells; type: in vitro ADME
Summary of the method: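 HEK cells were transfected with MRP2, MATE1 or MATE2-K. Pairs were CDCF/benzbromarone (MRP2), metformin/cimetidine (MATE1) and metformin/pyrimethamine (MATE2-K). Probe transport was assessed with and without test compound, and IC50 was determined.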

OAT3 = OAT3 (Homo sapiens, UniProt Q8TCC7); assay: OAT3 uptake inhibition in transfected HEK cells; type: in vitro ADME
Summary of the method: as §2

CYP2A6 = biological target: T1, CYP2A6 (Homo sapiens, UniProt P11509); assay: CYP2A6 inhibition in human liver microsomes; type: in vitro ADME
T1 sequence (P11509 1-494): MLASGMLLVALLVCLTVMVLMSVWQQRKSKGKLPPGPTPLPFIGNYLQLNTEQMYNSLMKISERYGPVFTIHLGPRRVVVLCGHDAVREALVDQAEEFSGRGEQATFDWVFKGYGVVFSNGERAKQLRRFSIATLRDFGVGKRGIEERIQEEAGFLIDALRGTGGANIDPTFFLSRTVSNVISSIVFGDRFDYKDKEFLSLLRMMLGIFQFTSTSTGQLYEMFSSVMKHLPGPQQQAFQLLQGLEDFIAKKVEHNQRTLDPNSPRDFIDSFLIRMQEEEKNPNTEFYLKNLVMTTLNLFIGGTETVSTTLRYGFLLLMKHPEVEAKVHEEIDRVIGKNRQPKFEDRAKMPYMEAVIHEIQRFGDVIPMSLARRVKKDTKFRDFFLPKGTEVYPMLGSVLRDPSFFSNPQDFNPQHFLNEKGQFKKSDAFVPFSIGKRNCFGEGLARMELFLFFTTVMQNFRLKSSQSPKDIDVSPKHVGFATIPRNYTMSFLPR
Summary of the method: as §1

CYP2B6 = biological target: T2, CYP2B6 (Homo sapiens, UniProt P20813); assay: biochemical; type: in vitro ADME
T2 sequence (P20813 1-491): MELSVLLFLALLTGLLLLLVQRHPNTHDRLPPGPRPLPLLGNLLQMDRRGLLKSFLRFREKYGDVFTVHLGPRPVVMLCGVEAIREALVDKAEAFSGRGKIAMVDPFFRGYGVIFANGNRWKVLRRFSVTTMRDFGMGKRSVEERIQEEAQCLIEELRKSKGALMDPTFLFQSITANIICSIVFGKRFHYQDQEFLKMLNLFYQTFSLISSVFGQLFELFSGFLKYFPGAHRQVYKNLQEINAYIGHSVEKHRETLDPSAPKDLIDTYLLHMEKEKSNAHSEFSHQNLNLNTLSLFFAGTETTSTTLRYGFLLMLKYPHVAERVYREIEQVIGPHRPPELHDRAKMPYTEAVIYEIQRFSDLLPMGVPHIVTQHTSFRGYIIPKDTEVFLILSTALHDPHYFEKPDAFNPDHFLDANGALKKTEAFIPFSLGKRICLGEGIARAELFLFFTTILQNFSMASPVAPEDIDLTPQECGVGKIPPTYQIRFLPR

CYP3A4 [1] = assay: CYP3A4 induction in primary-cultured human hepatocytes; type: in vitro ADME; conditions: for induction of CYP3A4 enzymatic activity: three donors, 3 days dosing, 0.005–10 mg/l
OCT2 = OCT2 (Homo sapiens, UniProt O15244); assay: OCT2 uptake inhibition in transfected HEK cells; type: in vitro ADME
Summary of the method: as §2

OCT1 = biological target: T3, OCT1 (Homo sapiens, UniProt O15245); assay: Cellular uptake in OCT1-transfected HEK cells; type: in vitro ADME; conditions: not affected by decynium-22
T3 sequence (O15245 1-554): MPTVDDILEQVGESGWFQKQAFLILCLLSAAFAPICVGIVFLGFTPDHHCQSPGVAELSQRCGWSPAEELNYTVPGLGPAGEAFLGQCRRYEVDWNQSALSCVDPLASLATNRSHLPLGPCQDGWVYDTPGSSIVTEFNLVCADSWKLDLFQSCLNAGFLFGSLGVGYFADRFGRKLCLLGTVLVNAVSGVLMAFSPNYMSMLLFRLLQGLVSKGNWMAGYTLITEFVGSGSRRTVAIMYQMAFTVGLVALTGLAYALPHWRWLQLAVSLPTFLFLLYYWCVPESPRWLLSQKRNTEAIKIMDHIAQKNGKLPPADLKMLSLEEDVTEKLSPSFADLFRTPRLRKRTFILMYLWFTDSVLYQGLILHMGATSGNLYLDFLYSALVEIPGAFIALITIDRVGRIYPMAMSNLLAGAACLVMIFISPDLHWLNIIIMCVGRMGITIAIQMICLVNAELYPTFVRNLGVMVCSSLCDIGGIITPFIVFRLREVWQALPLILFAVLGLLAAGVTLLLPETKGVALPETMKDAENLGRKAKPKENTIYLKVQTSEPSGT
Summary of the method: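 Cellular uptake of test compound was measured in HEK cells transfected to overexpress OATP1B1, OATP1B3 or OCT1. Vector-control cells were run in parallel. Standard inhibitors and probe substrates were included; decynium-22 served as OCT1 inhibitor, rifamycin as OATP inhibitor.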

CYP2D6 = CYP2D6 (Homo sapiens, UniProt P10635); assay: CYP2D6 inhibition in human liver microsomes; type: in vitro ADME
Summary of the method: as §1

CYP3A4 [2] = assay: Relative induction score; design: species or system human; conditions: sensitive CYP3A4 substrate midazolam
Summary of the method: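 The relative induction score (RIS) method was applied to CYP3A4 induction data from hepatocytes of three donors treated for 3 days. Strong, moderate and weak reference inducers (rifampicin, bosentan, pioglitazone) served as calibrators for estimating clinical DDI risk.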

MRP2, sequence (Q92887 whole entry): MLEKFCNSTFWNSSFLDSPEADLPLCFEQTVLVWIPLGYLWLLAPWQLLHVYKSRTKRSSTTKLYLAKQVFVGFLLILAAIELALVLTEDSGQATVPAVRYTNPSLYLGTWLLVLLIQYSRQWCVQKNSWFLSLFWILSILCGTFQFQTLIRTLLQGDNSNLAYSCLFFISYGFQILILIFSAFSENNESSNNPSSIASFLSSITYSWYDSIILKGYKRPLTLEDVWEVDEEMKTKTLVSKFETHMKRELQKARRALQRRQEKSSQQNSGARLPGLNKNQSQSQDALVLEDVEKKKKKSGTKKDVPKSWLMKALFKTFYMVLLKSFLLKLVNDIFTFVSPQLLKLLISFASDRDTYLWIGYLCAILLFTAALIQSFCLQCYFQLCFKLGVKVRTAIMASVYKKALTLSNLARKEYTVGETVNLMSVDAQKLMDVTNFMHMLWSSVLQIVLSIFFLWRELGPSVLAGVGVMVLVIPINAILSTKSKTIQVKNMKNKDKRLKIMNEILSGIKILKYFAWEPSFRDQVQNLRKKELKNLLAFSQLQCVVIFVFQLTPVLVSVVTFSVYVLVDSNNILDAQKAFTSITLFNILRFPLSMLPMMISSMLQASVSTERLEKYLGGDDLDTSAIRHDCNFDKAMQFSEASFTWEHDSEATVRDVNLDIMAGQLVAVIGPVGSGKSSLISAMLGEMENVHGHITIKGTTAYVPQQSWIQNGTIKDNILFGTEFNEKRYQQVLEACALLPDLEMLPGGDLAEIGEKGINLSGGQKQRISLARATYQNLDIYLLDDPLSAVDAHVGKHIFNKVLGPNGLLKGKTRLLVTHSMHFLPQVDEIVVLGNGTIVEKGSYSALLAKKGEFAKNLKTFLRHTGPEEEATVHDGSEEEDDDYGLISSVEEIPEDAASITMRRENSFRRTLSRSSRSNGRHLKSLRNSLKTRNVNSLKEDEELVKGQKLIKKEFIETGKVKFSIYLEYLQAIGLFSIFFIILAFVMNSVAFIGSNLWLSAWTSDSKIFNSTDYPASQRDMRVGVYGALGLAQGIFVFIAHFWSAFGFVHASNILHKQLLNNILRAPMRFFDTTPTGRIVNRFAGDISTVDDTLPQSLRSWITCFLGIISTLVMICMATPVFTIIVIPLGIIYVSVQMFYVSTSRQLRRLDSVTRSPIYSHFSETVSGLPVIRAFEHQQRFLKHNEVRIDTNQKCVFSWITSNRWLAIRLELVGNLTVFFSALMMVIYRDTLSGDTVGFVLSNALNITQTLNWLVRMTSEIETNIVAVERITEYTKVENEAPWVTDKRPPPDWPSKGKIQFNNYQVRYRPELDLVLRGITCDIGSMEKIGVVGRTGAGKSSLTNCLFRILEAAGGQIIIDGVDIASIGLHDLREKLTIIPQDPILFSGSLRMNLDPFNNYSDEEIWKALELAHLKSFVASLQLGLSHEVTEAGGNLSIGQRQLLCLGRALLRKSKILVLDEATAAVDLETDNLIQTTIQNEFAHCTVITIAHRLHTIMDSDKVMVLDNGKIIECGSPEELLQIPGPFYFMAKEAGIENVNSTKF
OAT1, sequence (Q4U2R8 whole entry): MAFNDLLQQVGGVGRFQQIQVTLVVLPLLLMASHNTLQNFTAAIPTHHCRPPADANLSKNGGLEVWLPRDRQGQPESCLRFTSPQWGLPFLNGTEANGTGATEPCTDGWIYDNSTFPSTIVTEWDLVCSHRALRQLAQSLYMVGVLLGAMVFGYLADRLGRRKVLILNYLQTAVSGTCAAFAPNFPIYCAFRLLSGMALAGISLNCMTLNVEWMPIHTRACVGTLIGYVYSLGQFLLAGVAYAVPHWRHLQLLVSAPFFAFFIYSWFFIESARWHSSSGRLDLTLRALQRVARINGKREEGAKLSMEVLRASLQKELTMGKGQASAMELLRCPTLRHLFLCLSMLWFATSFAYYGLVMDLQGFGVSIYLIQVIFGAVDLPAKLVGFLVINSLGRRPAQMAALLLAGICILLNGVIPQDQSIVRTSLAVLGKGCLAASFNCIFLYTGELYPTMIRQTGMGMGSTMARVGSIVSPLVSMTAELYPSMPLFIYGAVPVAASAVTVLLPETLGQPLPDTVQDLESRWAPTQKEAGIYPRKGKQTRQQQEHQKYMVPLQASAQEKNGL
OCT2, sequence (O15244 whole entry): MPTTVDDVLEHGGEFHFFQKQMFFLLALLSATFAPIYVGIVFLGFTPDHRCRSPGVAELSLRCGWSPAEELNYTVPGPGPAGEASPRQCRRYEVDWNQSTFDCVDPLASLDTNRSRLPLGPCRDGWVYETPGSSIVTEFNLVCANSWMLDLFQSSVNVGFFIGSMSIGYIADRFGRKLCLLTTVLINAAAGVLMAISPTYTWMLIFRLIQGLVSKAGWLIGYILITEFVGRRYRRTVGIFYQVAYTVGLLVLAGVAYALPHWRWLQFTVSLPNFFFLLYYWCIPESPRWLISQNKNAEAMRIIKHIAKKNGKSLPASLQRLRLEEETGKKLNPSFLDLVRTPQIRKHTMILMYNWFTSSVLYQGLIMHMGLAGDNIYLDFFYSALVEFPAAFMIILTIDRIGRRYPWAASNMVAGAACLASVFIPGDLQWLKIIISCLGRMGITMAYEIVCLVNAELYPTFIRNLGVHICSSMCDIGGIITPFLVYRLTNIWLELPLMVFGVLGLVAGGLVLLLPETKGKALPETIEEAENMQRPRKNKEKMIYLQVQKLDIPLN
BSEP, sequence (O95342 whole entry): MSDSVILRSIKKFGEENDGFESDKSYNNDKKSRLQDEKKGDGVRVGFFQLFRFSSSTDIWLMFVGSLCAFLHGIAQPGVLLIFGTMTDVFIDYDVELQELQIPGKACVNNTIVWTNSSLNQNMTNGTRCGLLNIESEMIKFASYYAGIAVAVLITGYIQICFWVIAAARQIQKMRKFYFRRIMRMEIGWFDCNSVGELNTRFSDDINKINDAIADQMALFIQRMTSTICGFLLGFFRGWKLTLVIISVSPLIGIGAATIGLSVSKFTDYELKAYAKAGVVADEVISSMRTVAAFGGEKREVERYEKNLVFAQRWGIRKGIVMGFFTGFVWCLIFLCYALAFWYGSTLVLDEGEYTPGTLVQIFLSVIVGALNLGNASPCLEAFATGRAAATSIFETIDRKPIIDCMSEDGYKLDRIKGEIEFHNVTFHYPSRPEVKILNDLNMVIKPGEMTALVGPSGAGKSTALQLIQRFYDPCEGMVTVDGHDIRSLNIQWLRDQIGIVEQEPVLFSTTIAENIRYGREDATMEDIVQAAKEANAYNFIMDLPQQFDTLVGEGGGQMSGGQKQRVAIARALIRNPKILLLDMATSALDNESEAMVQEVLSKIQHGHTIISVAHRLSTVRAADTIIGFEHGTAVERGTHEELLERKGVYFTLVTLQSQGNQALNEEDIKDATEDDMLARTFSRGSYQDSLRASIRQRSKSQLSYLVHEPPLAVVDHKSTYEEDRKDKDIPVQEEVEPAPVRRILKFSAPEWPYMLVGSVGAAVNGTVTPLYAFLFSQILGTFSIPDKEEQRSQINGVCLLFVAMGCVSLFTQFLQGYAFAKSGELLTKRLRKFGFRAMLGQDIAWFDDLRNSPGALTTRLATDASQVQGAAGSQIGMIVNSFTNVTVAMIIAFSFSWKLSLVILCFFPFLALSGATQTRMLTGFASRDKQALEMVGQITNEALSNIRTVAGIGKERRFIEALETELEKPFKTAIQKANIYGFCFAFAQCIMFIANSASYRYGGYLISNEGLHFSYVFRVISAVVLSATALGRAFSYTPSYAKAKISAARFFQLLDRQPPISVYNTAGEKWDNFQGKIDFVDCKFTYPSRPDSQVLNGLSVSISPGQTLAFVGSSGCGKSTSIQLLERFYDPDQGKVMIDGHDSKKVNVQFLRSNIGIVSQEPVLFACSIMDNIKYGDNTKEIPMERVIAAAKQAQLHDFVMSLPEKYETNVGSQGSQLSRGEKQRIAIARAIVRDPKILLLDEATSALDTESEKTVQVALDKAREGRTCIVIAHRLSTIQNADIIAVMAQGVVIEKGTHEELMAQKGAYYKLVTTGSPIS
CYP2D6, sequence (P10635 whole entry): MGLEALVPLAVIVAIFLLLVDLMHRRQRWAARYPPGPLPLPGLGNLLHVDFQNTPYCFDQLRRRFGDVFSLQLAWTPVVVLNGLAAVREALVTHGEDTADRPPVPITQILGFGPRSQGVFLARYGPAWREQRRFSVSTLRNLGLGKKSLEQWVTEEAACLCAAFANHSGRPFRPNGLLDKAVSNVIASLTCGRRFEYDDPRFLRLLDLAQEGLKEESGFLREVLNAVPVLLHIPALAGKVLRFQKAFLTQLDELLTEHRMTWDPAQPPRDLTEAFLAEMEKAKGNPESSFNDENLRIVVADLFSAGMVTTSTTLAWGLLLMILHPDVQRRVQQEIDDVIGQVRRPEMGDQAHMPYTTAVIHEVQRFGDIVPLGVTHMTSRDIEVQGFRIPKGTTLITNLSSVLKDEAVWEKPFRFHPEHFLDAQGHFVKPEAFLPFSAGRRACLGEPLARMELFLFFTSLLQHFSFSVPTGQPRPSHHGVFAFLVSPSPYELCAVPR
OAT3, sequence (Q8TCC7 whole entry): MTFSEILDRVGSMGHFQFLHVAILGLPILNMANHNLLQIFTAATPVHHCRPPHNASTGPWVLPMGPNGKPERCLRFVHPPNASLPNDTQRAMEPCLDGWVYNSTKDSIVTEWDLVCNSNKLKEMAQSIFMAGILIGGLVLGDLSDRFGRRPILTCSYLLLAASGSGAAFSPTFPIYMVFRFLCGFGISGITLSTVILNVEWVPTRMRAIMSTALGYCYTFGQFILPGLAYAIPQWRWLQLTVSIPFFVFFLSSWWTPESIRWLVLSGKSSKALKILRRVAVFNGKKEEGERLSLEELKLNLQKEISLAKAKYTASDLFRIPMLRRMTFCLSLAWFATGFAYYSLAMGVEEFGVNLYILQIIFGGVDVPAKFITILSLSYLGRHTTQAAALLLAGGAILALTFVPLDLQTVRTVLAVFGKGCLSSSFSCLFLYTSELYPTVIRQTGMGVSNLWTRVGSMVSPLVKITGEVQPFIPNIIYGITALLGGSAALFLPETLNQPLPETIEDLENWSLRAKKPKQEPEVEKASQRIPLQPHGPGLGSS

CC(O)c1cc(C(=O)N[C@@H](C)Cn2ccc(-c3ccc(C#N)c(Cl)c3)n2)[nH]n1 (stereo partly shown) [Darolutamide, darolutamide]
IC50 (BSEP): > 60 µM
IC50 (CYP2C19): 64.1 µM
IC50 (OAT1): > 50 µM
IC50 (MRP2): > 50 µM
IC50 (OAT3): 4.5 µM
IC50 (CYP2A6): > 100 µM
IC50 (CYP2B6): > 100 µM
CYP3A4 induction as % of rifampicin response (CYP3A4 [1]): 28%
induction of CYP3A4 enzymatic activity (CYP3A4 [1]): ≤ 5.3 fold
IC50 (OCT2): > 50 µM
uptake in OCT1-transfected HEK cells (OCT1): no uptake
IC50 (CYP2D6): 81.9 µM
Overall assessment of CYP3A4 induction (RIS method) (CYP3A4 [2]): moderate-to-strong inducers

CC(=O)c1cc(C(=O)N[C@@H](C)Cn2ccc(-c3ccc(C#N)c(Cl)c3)n2)[nH]n1 [Keto-darolutamide, keto-darolutamide]
IC50 (BSEP; read-out: IC50, BSEP, sandwich-cultured human hepatocytes, taurocholic acid/cyclosporin, higher test concentration possible because of addition of protein to the assay media): > 300 µM
IC50 (CYP2C19; read-out: IC50, CYP2C19, human liver microsomes, substrate S-mephenytoin): 39.5 µM
IC50 (OAT1; read-out: IC50, OAT1, HEK cells, substrate PAH, reference probenecid): > 2 µM
IC50 (MRP2; read-out: IC50, MRP2, HEK cells, substrate CDCF, reference benzbromarone): > 10 µM
IC50 (OAT3; read-out: IC50, OAT3, HEK cells, substrate furosemide, reference probenecid): > 2 µM
IC50 (CYP2A6; read-out: IC50, CYP2A6, human liver microsomes, substrate coumarin): > 100 µM
IC50 (CYP2B6; read-out: IC50, CYP2B6, human liver microsomes, substrate bupropion): 54.2 µM
induction of CYP3A4 enzymatic activity (CYP3A4 [1]): ≤ 5.4 fold
IC50 (OCT2; read-out: IC50, OCT2, HEK cells, substrate 3H-MPP+, reference imipramine): > 2 µM
uptake in OCT1-transfected HEK cells (OCT1): no uptake
IC50 (CYP2D6; read-out: IC50, CYP2D6, human liver microsomes, substrate bufuralol): 51.9 µM
Overall assessment of CYP3A4 induction (RIS method) (CYP3A4 [2]): weak-to-moderate inducer
